# Reference: ChEMBL document CHEMBL1649441, “Potency and bactericidal activity of iclaprim against recent clinical gram-positive isolates” (2009)
# Columns and labels:
# Type in all cases: functional
# [1] = tested on: Enterococcus faecalis; assay: (§1) Antibacterial activity against Enterococcus faecalis assessed as inhibition of bacterial growth at […] by CLSI broth microdilution method
# [2] = tested on: Enterococcus faecium; assay: Antibacterial activity against Enterococcus faecium assessed as inhibition of bacterial growth at 0.06 ug/ml by CLSI broth microdilution method
# Summary of the method: (§2)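 Clinical isolates from skin/soft tissue, bloodstream and respiratory specimens were tested by broth microdilution per CLSI M7-A7 and M100-S18, with quality controls. Values are the number of isolates inhibited at each concentration, or MIC / percent susceptible. Highest concentration tested was 8 µg/ml for iclaprim and trimethoprim-sulfamethoxazole, and 64 µg/ml for trimethoprim.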
# [3] = tested on: Streptococcus sp. 'group B'; assay: Antibacterial activity against Beta-hemolytic Streptococcus group B assessed as inhibition of bacterial growth at 4 ug/ml by CLSI broth microdilution method; summary of the method: as §2
# [4] = tested on: Streptococcus sp. 'group A'; assay: Antibacterial activity against Beta-hemolytic Streptococcus group A assessed as inhibition of bacterial growth at 8 ug/ml by CLSI broth microdilution method; summary of the method: as §2
# [5] = tested on: Streptococcus sp. 'group B'; assay: Antibacterial activity against Beta-hemolytic Streptococcus group B assessed as inhibition of bacterial growth at 0.5 ug/ml by CLSI broth microdilution method; summary of the method: as §2
# [6] = tested on: Staphylococcus aureus; assay: Antibacterial activity against Methicillin-resistant Staphylococcus aureus by CLSI broth microdilution method
# [7] = tested on: Streptococcus sp. 'group A'; assay: Antibacterial activity against Beta-hemolytic Streptococcus group A assessed as inhibition of bacterial growth at 2 ug/ml by CLSI broth microdilution method; summary of the method: as §2
# [8] = tested on: Staphylococcus aureus; assay: Antibacterial activity against Methicillin-sensitive Staphylococcus aureus by CLSI broth microdilution method
# [9] = tested on: Streptococcus sp. 'group A'; assay: Antibacterial activity against Beta-hemolytic Streptococcus group A assessed as inhibition of bacterial growth at 0.03 ug/ml by CLSI broth microdilution method; summary of the method: as §2
# [10] = tested on: Enterococcus faecalis; assay: Antibacterial activity against Enterococcus faecalis assessed as inhibition of bacterial growth at 2 ug/ml by CLSI broth microdilution method; summary of the method: as §2
# [11] = tested on: Staphylococcus aureus; assay: Antibacterial activity against Methicillin-sensitive Staphylococcus aureus assessed as inhibition of bacterial growth at 8 ug/ml by CLSI broth microdilution method
# Summary of the method: (§3)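 Recent clinical isolates from skin/soft tissue, bloodstream and respiratory specimens. Tested by broth microdilution per CLSI M7-A7 and M100-S18, with the appropriate quality controls. The thymidine content of the test medium was assessed to rule out artifactual inhibition.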
# [12] = tested on: Streptococcus sp. 'group A'; assay: Antibacterial activity against Beta-hemolytic Streptococcus group A assessed as inhibition of bacterial growth at […] by CLSI broth microdilution method
# [13] = tested on: Enterococcus faecalis; assay: Antibacterial activity against Enterococcus faecalis assessed as inhibition of bacterial growth at >8 ug/ml by CLSI broth microdilution method; summary of the method: as §2
# [14] = tested on: Staphylococcus aureus; assay: Antibacterial activity against Methicillin-resistant Staphylococcus aureus assessed as inhibition of bacterial growth at 0.06 ug/ml by CLSI broth microdilution method; summary of the method: as §3
# [15] = tested on: Enterococcus faecalis; assay: Antibacterial activity against Enterococcus faecalis assessed as inhibition of bacterial growth at 0.03 ug/ml by CLSI broth microdilution method; summary of the method: as §2
# [16] = tested on: Enterococcus faecium; assay: Antibacterial activity against Enterococcus faecium assessed as inhibition of bacterial growth at 8 ug/ml by CLSI broth microdilution method
# [17] = tested on: Enterococcus faecium; assay: Antibacterial activity against Enterococcus faecium assessed as inhibition of bacterial growth at 0.5 ug/ml by CLSI broth microdilution method
# [18] = tested on: Enterococcus faecium; assay: Antibacterial activity against Enterococcus faecium assessed as inhibition of bacterial growth at 1 ug/ml by CLSI broth microdilution method
# [19] = tested on: Staphylococcus aureus; assay: Antibacterial activity against Methicillin-sensitive Staphylococcus aureus assessed as inhibition of bacterial growth at 2 ug/ml by CLSI broth microdilution method
# [20] = tested on: Enterococcus faecalis; assay: Antibacterial activity against Enterococcus faecalis by CLSI broth microdilution method
# [21] = tested on: Enterococcus faecalis; assay: as §1; remark: listed apart in the source
# [22] = tested on: Staphylococcus aureus; assay: (§4) Antibacterial activity against Methicillin-resistant Staphylococcus aureus assessed as inhibition of bacterial growth at […] by CLSI broth microdilution method
# [23] = tested on: Staphylococcus aureus; assay: Antibacterial activity against Methicillin-sensitive Staphylococcus aureus assessed as inhibition of bacterial growth at […] by CLSI broth microdilution method; settings: Staphylococcus aureus; note: tested at 0.25 µg/mL
# [24] = tested on: Staphylococcus aureus; assay: Antibacterial activity against Methicillin-sensitive Staphylococcus aureus assessed as inhibition of bacterial growth at 1 ug/ml by CLSI broth microdilution method
# [25] = tested on: Staphylococcus aureus; assay: Antibacterial activity against Methicillin-resistant Staphylococcus aureus assessed as inhibition of bacterial growth at 4 ug/ml by CLSI broth microdilution method; summary of the method: as §3
# [26] = tested on: Enterococcus faecium; assay: Antibacterial activity against Enterococcus faecium by CLSI broth microdilution method
# [27] = tested on: Streptococcus sp. 'group B'; assay: Antibacterial activity against Beta-hemolytic Streptococcus group B assessed as inhibition of bacterial growth at 2 ug/ml by CLSI broth microdilution method; summary of the method: as §2
# [28] = tested on: Streptococcus sp. 'group A'; assay: Antibacterial activity against Beta-hemolytic Streptococcus group A assessed as inhibition of bacterial growth at 0.5 ug/ml by CLSI broth microdilution method; summary of the method: as §2
# [29] = tested on: Enterococcus faecium; assay: Antibacterial activity against Enterococcus faecium assessed as inhibition of bacterial growth at 2 ug/ml by CLSI broth microdilution method
# [30] = tested on: Enterococcus faecalis; assay: Antibacterial activity against Enterococcus faecalis assessed as inhibition of bacterial growth at 8 ug/ml by CLSI broth microdilution method; summary of the method: as §2
# [31] = tested on: Enterococcus faecalis; assay: Antibacterial activity against Enterococcus faecalis assessed as inhibition of bacterial growth at 0.5 ug/ml by CLSI broth microdilution method; summary of the method: as §2
# [32] = tested on: Streptococcus sp. 'group A'; assay: Antibacterial activity against Beta-hemolytic Streptococcus group A assessed as inhibition of bacterial growth at 1 ug/ml by CLSI broth microdilution method; summary of the method: as §2
# [33] = tested on: Streptococcus sp. 'group B'; assay: Antibacterial activity against Beta-hemolytic Streptococcus group B assessed as inhibition of bacterial growth at 1 ug/ml by CLSI broth microdilution method; summary of the method: as §2
# [34] = tested on: Staphylococcus aureus; assay: Antibacterial activity against Methicillin-sensitive Staphylococcus aureus assessed as inhibition of bacterial growth at 0.06 ug/ml by CLSI broth microdilution method; settings: Staphylococcus aureus
# [35] = tested on: Enterococcus faecalis; assay: Antibacterial activity against Enterococcus faecalis assessed as inhibition of bacterial growth at 4 ug/ml by CLSI broth microdilution method; summary of the method: as §2
# [36] = tested on: Enterococcus faecalis; assay: Antibacterial activity against Enterococcus faecalis assessed as inhibition of bacterial growth at 0.06 ug/ml by CLSI broth microdilution method; summary of the method: as §2
# [37] = tested on: Streptococcus sp. 'group B'; assay: Antibacterial activity against Beta-hemolytic Streptococcus group B assessed as inhibition of bacterial growth at […] by CLSI broth microdilution method; note: tested at 0.25 µg/mL
# [38] = tested on: Streptococcus sp. 'group B'; assay: Antibacterial activity against Beta-hemolytic Streptococcus group B assessed as inhibition of bacterial growth at 0.06 ug/ml by CLSI broth microdilution method; summary of the method: as §2
# [39] = tested on: Staphylococcus aureus; assay: as §4; remark: listed apart in the source
# [40] = tested on: Staphylococcus aureus; assay: Antibacterial activity against Methicillin-sensitive Staphylococcus aureus assessed as inhibition of bacterial growth at 0.5 ug/ml by CLSI broth microdilution method
# [41] = tested on: Enterococcus faecalis; assay: Antibacterial activity against Enterococcus faecalis assessed as inhibition of bacterial growth at 1 ug/ml by CLSI broth microdilution method; summary of the method: as §2
# [42] = tested on: Staphylococcus aureus; assay: Antibacterial activity against Methicillin-resistant Staphylococcus aureus assessed as inhibition of bacterial growth at 2 ug/ml by CLSI broth microdilution method; summary of the method: as §3
smiles,measurement,setting,value
COc1cc(Cc2cnc(N)nc2N)c2c(c1OC)OC(C1CC1)C=C2 (stereo unspecified),inhibition at […],[1],69%
same,inhibition at 0.06 µg/mL,[2],37.6%
same,inhibition at 4 µg/mL,[3],100%
same,inhibition at 8 µg/mL,[4],100%
same,inhibition at 0.5 µg/mL,[5],100%
same,MIC50,[6],0.06 µg/mL
same,MIC90,[6],0.12 µg/mL
same,inhibition at 2 µg/mL,[7],100%
same,MIC50,[8],0.06 µg/mL
same,MIC90,[8],0.12 µg/mL
same,inhibition at 0.03 µg/mL,[9],94.9%
same,inhibition at 2 µg/mL,[10],71.9%
same,inhibition at 8 µg/mL,[11],100%
same,inhibition at […],[12],100%
same,inhibition (INH),[13],100%
same,inhibition at 0.06 µg/mL,[14],69.6%
same,inhibition at 0.03 µg/mL,[15],63.9%
same,inhibition at 8 µg/mL,[16],75.6%
same,inhibition at 0.5 µg/mL,[17],39.3%
same,inhibition at 1 µg/mL,[18],42.2%
same,inhibition at 2 µg/mL,[19],98.7%
same,MIC50,[20],0.015 µg/mL
same,MIC90,[20],4 µg/mL
same,inhibition at […],[21],70.6%
same,inhibition at […],[22],91.1%
same,inhibition at […],[23],98.5%
same,inhibition at 1 µg/mL,[24],98.7%
same,inhibition at 4 µg/mL,[25],97.9%
same,MIC50,[26],2 µg/mL
same,MIC90,[26],> 8 µg/mL
same,inhibition at 2 µg/mL,[27],100%
same,inhibition at 0.5 µg/mL,[28],100%
same,inhibition at 2 µg/mL,[29],58.1%
same,inhibition at 8 µg/mL,[30],1.9%
same,inhibition at 0.5 µg/mL,[31],70.6%
same,inhibition at 1 µg/mL,[32],100%
same,inhibition at 1 µg/mL,[33],100%
same,inhibition at 0.06 µg/mL,[34],58.8%
same,inhibition at 4 µg/mL,[35],96.8%
same,inhibition at 0.06 µg/mL,[36],67.1%
same,inhibition at […],[37],91.2%
same,inhibition at 0.06 µg/mL,[38],5.4%
same,inhibition at […],[39],92.3%
same,inhibition at 0.5 µg/mL,[40],98.6%
same,inhibition at 1 µg/mL,[41],71%
same,inhibition at 2 µg/mL,[42],94.6%
